Laboratory results published in ChEMBL document CHEMBL4020824, “Discovery of Potent and Orally Bioavailable Dihydropyrazole GPR40 Agonists” (J Med Chem, 2018).
Activity calls are given as the source filed them. The calls are words filed in the database; no cut-off is given here.

Key:
[1] = target: Free fatty acid receptor 1 (Homo sapiens, UniProt O14842); assay: Agonist activity at human GPR40 expressed in CHOA12 cells assessed as induction of Ca2+ mobilization by FLIPR assay; assay type: functional, cell-based
[2] = Stability in human liver microsomes assessed as parent compound remaining at 1 to 3 uM incubated for 20 mins in presence NADPH measured up to 90 mins by LC/MS/MS analysis; assay type: ADME, microsome; conditions: liver microsomes, read-out: Stability
Method in brief: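 Human or rat liver microsomal incubations. The read-outs were % parent remaining, % D-ring dealkylation metabolites, % GSH adducts, and half-life (min). The metabolites followed were CYP450-mediated oxidative de-alkylation products (phenols) and GSH conjugates.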

[3] = Half life in human liver microsomes at 1 to 3 uM incubated for 20 mins in presence NADPH measured up to 90 mins by LC/MS/MS analysis; assay type: ADME, microsome; conditions: liver microsomes
[4] = Half life in rat liver microsomes at 1 to 3 uM incubated for 20 mins in presence NADPH measured up to 90 mins by LC/MS/MS analysis; assay type: ADME, microsome; conditions: liver microsomes
[5] = Cmax in C57BL6 mouse at 1 mg/kg, po administered as single dose measured up to 24 hrs post dose by LC-MS/MS analysis; assay type: ADME, organism-based; parameters: dose 1 mg/kg, route oral; conditions: in vivo
[6] = Tmax in C57BL6 mouse at 1 mg/kg, po administered as single dose measured up to 24 hrs post dose by LC-MS/MS analysis; assay type: ADME, organism-based; conditions: in vivo
[7] = Clearance in CD1 mouse at 1 mg/kg, iv administered as bolus dose or 1 mg/kg, po administered as single dose measured up to 24 hrs post dose by LC-MS/MS analysis; assay type: ADME, organism-based; conditions: in vivo
[8] = Volume of distribution at steady state in CD1 mouse at 1 mg/kg, iv via bolus dose or 1 mg/kg, po administered as single dose measured up to 24 hrs post dose by LC-MS/MS analysis; assay type: ADME, organism-based; conditions: in vivo, read-out: Vdss
[9] = Oral bioavailability in C57BL6 mouse at 1 mg/kg administered as single dose measured up to 24 hrs post dose by LC-MS/MS analysis; assay type: ADME, organism-based; conditions: in vivo
[10] = Cmax in Sprague-Dawley rat at 3 mg/kg, po administered as single dose measured up to 24 hrs post dose by LC-MS/MS analysis; assay type: ADME, organism-based; parameters: dose 3 mg/kg, route oral; conditions: in vivo
[11] = Tmax in Sprague-Dawley rat at 3 mg/kg, po administered as single dose measured up to 24 hrs post dose by LC-MS/MS analysis; assay type: ADME, organism-based; conditions: in vivo
[12] = Half life in Sprague-Dawley rat at 1 mg/kg, iv administered as single dose measured up to 24 hrs post dose by LC-MS/MS analysis; assay type: ADME, organism-based; conditions: in vivo
[13] = Clearance in Sprague-Dawley rat at 1 mg/kg, iv administered as single dose measured up to 24 hrs post dose by LC-MS/MS analysis; assay type: ADME, organism-based; conditions: in vivo
[14] = Volume of distribution at steady state in Sprague-Dawley rat at 1 mg/kg, iv administered as single dose measured up to 24 hrs post dose by LC-MS/MS analysis; assay type: ADME, organism-based; conditions: in vivo, read-out: Vdss
[15] = Cmax in Beagle dog at 1 mg/kg, po administered as single dose measured up to 24 hrs post dose by LC-MS/MS analysis; assay type: ADME, organism-based, Canis lupus familiaris; parameters: dose 1 mg/kg, route oral; conditions: in vivo
[16] = Half life in Beagle dog at 0.5 mg/kg, iv administered as single dose measured up to 24 hrs post dose by LC-MS/MS analysis; assay type: ADME, organism-based, Canis lupus familiaris; conditions: in vivo
[17] = Clearance in Beagle dog at 0.5 mg/kg, iv administered as single dose measured up to 24 hrs post dose by LC-MS/MS analysis; assay type: ADME, organism-based, Canis lupus familiaris; conditions: in vivo
[18] = Oral bioavailability in Beagle dog at 1 mg/kg administered via gavage as single dose measured up to 24 hrs post dose by LC-MS/MS analysis; assay type: ADME, organism-based, Canis lupus familiaris; conditions: in vivo
[19] = Tmax in cynomolgus monkey at 1 mg/kg, po administered as single dose measured up to 24 hrs post dose by LC-MS/MS analysis; assay type: ADME, organism-based, Macaca fascicularis; conditions: in vivo
[20] = Clearance in cynomolgus monkey at 0.5 mg/kg, iv administered as single dose measured up to 24 hrs post dose by LC-MS/MS analysis; assay type: ADME, organism-based, Macaca fascicularis; conditions: in vivo
[21] = Volume of distribution at steady state in cynomolgus monkey at 0.5 mg/kg, iv administered as single dose measured up to 24 hrs post dose by LC-MS/MS analysis; assay type: ADME, organism-based, Macaca fascicularis; conditions: in vivo, read-out: Vdss
[22] = Oral bioavailability in cynomolgus monkey at 1 mg/kg administered via gavage as single dose measured up to 24 hrs post dose by LC-MS/MS analysis; assay type: ADME, organism-based, Macaca fascicularis; conditions: in vivo
Mus musculus [23] = assay: Antidiabetic activity in po dosed C57BL/6J mouse assessed as reduction of plasma glucose excursion administered 1 hr prior to glucose challenge measured after 120 mins by IPGTT; assay type: functional, organism-based
Mus musculus [24] = assay: Antidiabetic activity in C57BL/6J mouse assessed as increase in plasma insulin levels at 3 mg/kg, po administered 1 hr prior to glucose challenge measured after 120 mins during OGTT by ELISA; assay type: functional, organism-based
Mus musculus [25] = assay: Antidiabetic activity in C57BL/6J mouse assessed as reduction in plasma glucose excursion at 3 mg/kg, po administered 1 hr prior to glucose challenge measured after 120 mins by OGTT assay; assay type: functional, organism-based
Mus musculus [26] = assay: Antidiabetic activity in C57BL/6J mouse assessed as increase in active GLP-1 levels at 3 mg/kg, po administered 1 hr prior to glucose challenge measured after 120 mins in presence of DPP4 inhibitor BMS-538305 during OGTT assay by ELISA; assay type: functional, organism-based
Mus musculus [27] = assay: Antidiabetic activity in C57BL/6J mouse assessed as reduction in plasma glucose excursion at 3 mg/kg, po administered 1 hr prior to glucose challenge measured after 120 mins in presence of DPP4 inhibitor BMS-538305 by OGTT assay; assay type: functional, organism-based
[28] = target: T1, Amine oxidase [flavin-containing] B (Homo sapiens, UniProt P27338); assay: Inhibition of MAO-B (unknown origin)
T1 sequence (P27338 whole entry): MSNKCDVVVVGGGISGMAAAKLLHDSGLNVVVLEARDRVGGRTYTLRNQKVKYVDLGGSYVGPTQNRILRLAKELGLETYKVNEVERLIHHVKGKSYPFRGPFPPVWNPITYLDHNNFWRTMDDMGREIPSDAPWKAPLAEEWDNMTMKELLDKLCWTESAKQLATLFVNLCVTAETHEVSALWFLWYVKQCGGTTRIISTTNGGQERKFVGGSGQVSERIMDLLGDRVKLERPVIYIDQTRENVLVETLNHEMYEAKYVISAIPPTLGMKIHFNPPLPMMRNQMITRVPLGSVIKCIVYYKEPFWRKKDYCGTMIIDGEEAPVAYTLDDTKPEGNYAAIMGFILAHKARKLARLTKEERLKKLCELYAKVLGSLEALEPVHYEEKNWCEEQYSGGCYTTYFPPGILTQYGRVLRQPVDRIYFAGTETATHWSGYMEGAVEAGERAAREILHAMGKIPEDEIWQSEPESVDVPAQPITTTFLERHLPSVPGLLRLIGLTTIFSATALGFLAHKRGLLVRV

Mus musculus [29] = assay: Toxicity in C57BL/6J mouse assessed as induction of hypoglycemia effect at 1 mg/kg, po administered 1 hr prior to glucose challenge measured after 120 mins by IPGTT; assay type: organism-based; conditions: in vivo, 2 h

Sequence of Free fatty acid receptor 1 (O14842 whole entry): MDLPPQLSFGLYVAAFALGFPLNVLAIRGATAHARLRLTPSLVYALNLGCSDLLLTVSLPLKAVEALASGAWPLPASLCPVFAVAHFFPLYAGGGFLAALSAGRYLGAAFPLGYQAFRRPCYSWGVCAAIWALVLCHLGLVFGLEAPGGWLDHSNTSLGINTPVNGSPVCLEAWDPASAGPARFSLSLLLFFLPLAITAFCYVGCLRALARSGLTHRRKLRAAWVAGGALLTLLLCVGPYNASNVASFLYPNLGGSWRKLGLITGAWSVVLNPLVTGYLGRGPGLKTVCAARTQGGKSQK

EC50 [1]: 0.07 µM
remaining at 20 min, up to 3 µM [2]: 89%
half-life [3]: 1.7 h
half-life [4]: 1.35 h
Cmax [5]: 6 µM
Tmax [6]: 1 h
clearance [7]: 2 mL/min/kg
Vd [8]: 0.4 L/kg
bioavailability [9]: 100%
Cmax [10]: 3.5 µM
Tmax [11]: 1.3 h
half-life [12]: 4 h
clearance [13]: 3.4 mL/min/kg
Vd [14]: 0.3 L/kg
Cmax [15]: 1.2 µM
half-life [16]: 5.2 h
clearance [17]: 2.2 mL/min/kg
bioavailability [18]: 62%
Tmax [19]: 5 h
clearance [20]: 0.7 mL/min/kg
Vd [21]: 0.7 L/kg
bioavailability [22]: 61%
IC50 [28]: 6 µM
Structure (SMILES): COc1cc(N2CC[C@@H](Oc3ccc(N4N=C(C(F)(F)F)[C@@H](C)[C@@H]4CC(=O)O)cc3)[C@H](C)C2)c(Cl)cn1
Activity (Mus musculus [23]): Dose-dependent effect
Activity (Mus musculus [24]): Active
Activity (Mus musculus [25]): Active
Activity (Mus musculus [26]): Active
Activity (Mus musculus [27]): Active
Activity (Mus musculus [29]): Non-Toxic
